The nature of data set [1]: Displacement of [3H]sipatrigine from Wistar rat brain synaptosomes voltage-gated sodium channel by liquid scintillation counting. It counts as subcellular. (In general: Loss of bound radioactivity is the signal in a displacement assay; it reports binding, not function.)
The species named for data set [2] is Rattus norvegicus. The data set can be described thus: Neuroprotective activity in oxygen/glucose deprivation-induced Wistar rat hippocampal slice assessed as inhibition of cell death by measuring ATP level at 50 uM. It is filed as functional.
Data set [3] can be described thus: Metabolic stability in rat liver microsomes assessed as drug turnover at 1 uM at 40 mins by LC-MS/MS analysis. It is filed as ADME. Conditions: read-out: Drug metabolism. An outline of the steps: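 Compound at 1 μM was incubated (n=2) with pooled rat liver microsomes (0.25 mg protein/ml) at 37°C for 0 and 40 min. Reactions were stopped with acetonitrile containing an internal standard, and parent disappearance was measured by LC-MS/MS. Percentage turnover was taken from peak heights relative to the zero-time samples.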

For data set [4], the species on record is Rattus norvegicus. Description: Neuroprotective activity in oxygen/glucose deprivation-induced Wistar rat hippocampal slice assessed as inhibition of cell death by measuring ATP level. It counts as functional.

By IC50 is commonly meant the concentration at which inhibition is half-maximal. Usually inhibition stands for the drop in the measured response relative to a control, in per cent. The molecule `O=C(NCc1noc(-c2nn(CCn3ccnc3)c3ccccc23)n1)c1cccc2[nH]ccc12` gave a half-maximal inhibitory concentration (IC50) in data set [1] of 13 µM. The inhibition at 50 µM in data set [2] is 52%.
Taken in the same sequence, the figures for `O=C(NCc1noc(-c2c3ccccc3nn2CCn2ccnc2)n1)c1ccc2ccccc2c1` were 0.4 µM and 22%.
Regarding `NCc1noc(-c2c3ccccc3nn2CCn2ccnc2)n1`, the metabolised at 40 min, 1 µM in data set [3] stood at 57%. The molecule further displayed an IC50 in data set [1] of 14 µM. In addition, the inhibition at 50 µM in data set [2] was found to be 8%.
With `Cc1oncc1Cn1nc(-c2nc(CN)no2)c2ccccc21`, in data set [1], the half-maximal inhibitory concentration (IC50) was found to be 15 µM. Moreover, in data set [2], the inhibition at 50 µM turned out to be 19%.
In data set [1], `CC(C)(C)c1ccc(S(=O)(=O)NCc2noc(-c3nn(CCn4ccnc4)c4ccccc34)n2)cc1` returned an IC50 of 4.4 µM. The inhibition at 50 µM in data set [2] is 16%.
For `O=C(NCc1noc(-c2c3ccccc3nn2CCn2ccnc2)n1)c1ccc2c(c1)OCO2`, in that order: 5 µM and 27%.
In turn, `NCc1noc(-c2c3ccccc3nn2Cc2ccccn2)n1` displayed an IC50 in data set [1] of over 10000 µM. Further, the inhibition at 50 µM in data set [2] worked out at 25%.
Take `O=S(=O)(NCc1noc(-c2nn(CCn3ccnc3)c3ccccc23)n1)c1ccc(OC(F)(F)F)cc1`: the 50% inhibitory concentration (IC50) in data set [1] turned out to be 4.9 µM. Besides, the inhibition at 50 µM in data set [2] was determined as 0%.
For `O=C(NCc1noc(-c2c3ccccc3nn2CCc2cccs2)n1)c1ccccc1`, in that order: over 1000 µM and -2%.
Turning to `COc1ccccc1C(=O)NCc1noc(-c2c3ccccc3nn2CCn2ccnc2)n1`, the IC50 in data set [1] was determined as 7.1 µM. The inhibition at 50 µM in data set [2] worked out at 54%.
Taken in the same sequence, the figures for `CC(C)(C)c1ccc(C(=O)NCc2noc(-c3nn(CCn4ccnc4)c4ccccc34)n2)cc1` were 1.2 µM and 40%.
Taken in the same sequence, the figures for `Cc1oncc1Cn1nc(-c2nc(CNC(=O)c3ccccc3)no2)c2ccccc21` were over 2000 µM and 19%.
In data set [1], `CC(C)(C)OC(=O)NCc1noc(-c2nn(Cc3ccc(-n4cccn4)cc3)c3ccccc23)n1` came in with an IC50 of 617 µM. For the same molecule, the inhibition at 50 µM in data set [2] was found to be 20%.
With `Cc1cc(C(=O)NCc2noc(-c3c4ccccc4nn3CCn3ccnc3)n2)ccc1[N+](=O)[O-]`, in data set [1], the IC50 is 1.7 µM. In addition, in data set [2], the inhibition at 50 µM was determined as 43%.
For `Cc1cccc(C(=O)NCc2noc(-c3c4ccccc4nn3CCn3ccnc3)n2)c1`, in that order: 2.5 µM and 41%.
In data set [1], `Cc1ccccc1S(=O)(=O)NCc1noc(-c2nn(CCn3ccnc3)c3ccccc23)n1` showed a 50% inhibitory concentration (IC50) of 4.9 µM. Besides, in data set [2], the inhibition at 50 µM is 57%.
`NCc1noc(-c2c3ccccc3nn2Cc2ccccc2)n1`: the inhibition at 50 µM in data set [2] was 57%.
With `NCc1noc(-c2nn(Cc3ccc4c(c3)OCO4)c3ccccc23)n1`, the IC50 in data set [1] is 2.1 µM. In addition, in data set [2], the inhibition at 50 µM was determined as 44%.
The molecule `CC(C)(C)OC(=O)NCc1noc(-c2c3ccccc3nn2Cc2ccccn2)n1` had an IC50 in data set [1] of 23 µM. For the same molecule, in data set [2], the inhibition at 50 µM was 42%.
Taken in the same sequence, the figures for `COc1ccc(C(=O)NCc2noc(-c3c4ccccc4nn3CCn3ccnc3)n2)cc1` were 6.2 µM and 55%.
Taken in the same sequence, the figures for `O=C(NCc1noc(-c2c3ccccc3nn2Cc2ccccn2)n1)c1ccccc1` were 41 µM and 58%.
For the molecule `O=C(NCc1noc(-c2c3ccccc3nn2CCn2ccnc2)n1)c1ccc(Cl)cc1`, the IC50 in data set [1] stood at 2.2 µM. Moreover, the inhibition at 50 µM in data set [2] worked out at 42%.
The molecule `CC(C)(C)OC(=O)NCc1noc(-c2nn(Cc3ccc4c(c3)OCO4)c3ccccc23)n1` came in with an IC50 in data set [1] of 6 µM. Besides, in data set [2], the inhibition at 50 µM was -3%.
For `COc1ccc(C(=O)NCc2noc(-c3nn(CCn4ccnc4)c4ccccc34)n2)c(OC)c1OC`, in that order: 5.3 µM and 37%.
Taken in the same sequence, the figures for `O=C(NCc1noc(-c2c3ccccc3nn2CCn2ccnc2)n1)c1ccc(OC(F)(F)F)cc1` were 0.7 µM and 31%.
For the molecule `CC(=O)Nc1ccc(S(=O)(=O)NCc2noc(-c3c4ccccc4nn3CCn3ccnc3)n2)cc1`, the metabolised at 40 min, 1 µM in data set [3] amounted to 54%. The molecule also displayed an IC50 in data set [1] of 17 µM. Also, in data set [2], the inhibition at 50 µM is 25%.
`COc1cccc(C(=O)NCc2noc(-c3nn(CCn4ccnc4)c4ccccc34)n2)c1OC` yielded an IC50 in data set [1] of 7.1 µM. The inhibition at 50 µM in data set [2] came out at 69%.
Taken in the same sequence, the figures for `CC(C)(C)OC(=O)NCc1noc(-c2nn(CCn3ccnc3)c3ccccc23)n1` were 7.4 µM and 56%.
Consider `Cc1ccccc1C(=O)NCc1noc(-c2c3ccccc3nn2CCn2ccnc2)n1`, for which the half-inhibitory concentration (IC50) in data set [1] worked out at 2.9 µM. Moreover, the inhibition at 50 µM in data set [2] was found to be 62%.
With `NCc1noc(-c2c3ccccc3nn2CCc2cccs2)n1`, the IC50 in data set [1] is 0.6 µM. Also, the inhibition at 50 µM in data set [2] stood at 36%.
Taken in the same sequence, the figures for `COc1cccc(S(=O)(=O)NCc2noc(-c3nn(CCn4ccnc4)c4ccccc34)n2)c1OC` were over 500 µM and 37%.
Taken in the same sequence, the figures for `O=C(NCc1noc(-c2c3ccccc3nn2CCn2ccnc2)n1)c1cccc(F)c1F` were 3.6 µM and 2%.
For `O=S(=O)(NCc1noc(-c2nn(CCn3ccnc3)c3ccccc23)n1)c1cccc(C(F)(F)F)c1`, in that order: 2.1 µM and 38%.
In the case of `O=S(=O)(NCc1noc(-c2nn(CCn3ccnc3)c3ccccc23)n1)c1ccc(Cl)cc1`, in data set [1], the IC50 worked out at 10 µM. Moreover, in data set [2], the inhibition at 50 µM came to 21%.
With `CC(=O)Nc1ccc(C(=O)NCc2noc(-c3c4ccccc4nn3CCn3ccnc3)n2)cc1`, the metabolised at 40 min, 1 µM in data set [3] is 45%. Moreover, the 50% inhibitory concentration (IC50) in data set [1] is 59 µM. Also, in data set [2], the inhibition at 50 µM is -14%.
`O=C(NCc1noc(-c2nn(CCn3ccnc3)c3ccccc23)n1)c1cccc(OC(F)(F)F)c1`: in data set [3], the metabolised at 40 min, 1 µM is 78%. The same molecule returned a half-inhibitory concentration (IC50) in data set [1] of 1.5 µM. In addition, the inhibition at 50 µM in data set [2] came out at 37%.
Take `COc1cccc(C(=O)NCc2noc(-c3c4ccccc4nn3CCn3ccnc3)n2)c1`: the IC50 in data set [1] came to 5 µM. For the same molecule, the inhibition at 50 µM in data set [2] worked out at 63%.
In the case of `NCc1noc(-c2nn(-c3ccccn3)c3ccccc23)n1`, the 50% inhibitory concentration (IC50) in data set [1] stood at 32 µM. Also, the inhibition at 50 µM in data set [2] was -11%.
For orientation: EC50 means the midpoint of the concentration-response curve. Consider `NCc1noc(-c2nn(Cc3ccccc3)c3ccccc23)n1`, for which, in data set [4], the EC50 was found to be 35 µM.
Molecule `CC(C)(C)OC(=O)NCc1noc(-c2nn(-c3ccccn3)c3ccccc23)n1` yielded a half-inhibitory concentration (IC50) in data set [1] of 74 µM. Moreover, the inhibition at 50 µM in data set [2] worked out at 18%.
For `NCc1noc(-c2nn(CCn3ccnc3)c3ccccc23)n1`, in that order: 148 µM and -2%.
`CC(C)(C)OC(=O)NCc1noc(-c2c3ccccc3nn2CCn2ccnc2)n1`: the metabolised at 40 min, 1 µM in data set [3] was determined as 70%. Moreover, the half-inhibitory concentration (IC50) in data set [1] was 15.5 µM. The inhibition at 50 µM in data set [2] is 35%.
On to `NCc1noc(-c2nn(Cc3ccc(-n4cccn4)cc3)c3ccccc23)n1`, for which the IC50 in data set [1] is 6.2 µM. In addition, the inhibition at 50 µM in data set [2] worked out at 26%.
`CC(C)(C)OC(=O)NCc1noc(-c2c3ccccc3nn2CCc2cccs2)n1` gave an IC50 in data set [1] of 166 µM. In addition, the inhibition at 50 µM in data set [2] amounted to 1%.
Molecule `Cc1oncc1Cn1nc(-c2nc(CNC(=O)OC(C)(C)C)no2)c2ccccc21` gave an IC50 in data set [1] of 339 µM. Further, the inhibition at 50 µM in data set [2] came to 39%.
